{"data": "Assay results of several laboratories", "target": "Serine/threonine-protein kinase N1 (PKN1, Homo sapiens, UniProt Q16512)", "note": "Protocols differ between the studies behind these lines."}
{"Compound": "Nc1ncnc2occ(-c3ccc(NC(=O)Nc4cc(C(F)(F)F)ccc4F)cc3)c12", "observed": "cell-free assay", "action": "inhibitor", "concentration": "20 µM", "measurement": "remaining signal", "result": "83%"}
{"Compound": "Cc1ccc(C(=O)Nc2ccc(CN3CCN(C)CC3)c(C(F)(F)F)c2)cc1C#Cc1cnc2cccnn12", "observed": "enzyme activity", "action": "inhibitor", "concentration": "23.5 nM", "measurement": "remaining activity", "result": "100%"}
{"Compound": "COc1ccc(-c2cc3nccn3c(Nc3ncccc3C(N)=O)n2)cc1OC.Cl", "observed": "enzyme activity", "action": "inhibitor", "concentration": "1 µM", "measurement": "activity vs control", "result": "50%"}
{"Compound": "COc1cc2ncnc(Nc3ccc(Oc4ccccc4)cc3C)c2cc1OC", "observed": "enzyme activity", "action": "inhibitor", "concentration": "1 µM", "measurement": "inhibition", "result": "4%"}
{"Compound": "CC(C)NC[C@@H](C(=O)N1CCN(c2ncnc3c2[C@H](C)C[C@H]3O)CC1)c1ccc(Cl)cc1", "observed": "enzyme activity", "action": "inhibitor", "concentration": "1 µM", "measurement": "activity vs control", "result": "1%"}
{"Compound": "O=C(Nc1cnn(-c2csc(C(=O)NC3COC3)c2)c1)Nc1c(F)cccc1Cl", "observed": "enzyme activity", "action": "inhibitor", "concentration": "5 µM", "measurement": "remaining activity", "result": "96.5%"}
{"Compound": "Cl.OC1CCC(Nc2ncc3nc(Nc4c(F)cc(F)cc4F)n(C4CCOC4)c3n2)CC1 (centres unmarked)", "observed": "enzyme activity", "action": "inhibitor", "concentration": "1 µM", "measurement": "activity vs control", "result": "98%"}
{"Compound": "CN1CC(Oc2cnc(C#N)cc2-c2ccn3nc(NC(=O)C4CC4)cc3c2)C1", "observed": "enzyme activity", "action": "inhibitor", "concentration": "1 µM", "measurement": "inhibition", "result": "-9%"}
{"Compound": "CCCCNc1ncc2c(-c3ccc(F)cc3)nn(C[C@H]3CC[C@H](N)CC3)c2n1", "observed": "target engagement in cells", "action": "inhibitor", "technique": "chemoproteomics", "concentration": "20 mM", "measurement": "inhibition", "result": "-43.3%"}
{"Compound": "CC(=O)C1=C(C)N(c2cccc(C(F)(F)F)c2)C(=O)N[C@@H]1c1ccc(C#N)nc1", "observed": "cell-free assay", "technique": "competition with immobilised ligand", "concentration": "1 µM", "measurement": "remaining binding", "result": "71.1%"}
{"Compound": "Cn1cncc1C1=CN(c2ncnc3[nH]cnc23)CCS1", "observed": "enzyme activity", "action": "inhibitor", "technique": "radiometric", "concentration": "50 nM", "measurement": "inhibition", "result": "18.8%"}
{"Compound": "C[C@@H](c1ccc2nccn2c1)n1nnc2ncc(-c3cnn(C)c3)nc21", "observed": "enzyme activity", "action": "inhibitor", "concentration": "1 µM", "measurement": "activity vs control", "result": "91%"}
{"Compound": "C#Cc1cccc(Nc2ncnc3cc(OCCOC)c(OCCOC)cc23)c1", "observed": "cell-free assay", "concentration": "0.5 µM", "measurement": "remaining signal", "result": "108%"}
{"Compound": "Cn1c2c(Cl)c(Cl)ccc2c2cc(N)[nH]c(=O)c21", "observed": "thermal stability", "technique": "DSF", "concentration": "10 µM", "measurement": "ΔTm", "result": "0.6 °C"}
{"Compound": "COc1cc(Cl)c(C(=O)N[C@@H](CN[C@H]2CC[C@@H](N)CC2)Cc2ccc(C#N)cc2)cc1-c1ccc(CN[C@H](C)c2ccc(C)cc2)o1", "observed": "enzyme activity", "action": "inhibitor", "concentration": "1 µM", "measurement": "remaining activity", "result": "108%"}
{"Compound": "Cc1ccc(NC(=O)c2ccc(CN3CCN(C)CC3)cc2)cc1Nc1nc(-c2cccnc2)cs1", "observed": "cell-free assay", "concentration": "0.5 µM", "measurement": "remaining signal", "result": "99.3%"}
{"Compound": "CCCCN(CCCC)C(=O)CN1C[C@H](c2cc(OC)c3c(c2)OCO3)[C@@H](C(=O)O)[C@@H]1CC(C)(C)CCC", "observed": "cell-free assay", "technique": "competition with immobilised ligand", "concentration": "1 µM", "measurement": "remaining binding", "result": "100%"}
{"Compound": "CC(=O)c1c(C)c2cnc(Nc3ccc(N4CCNCC4)cn3)nc2n(C2CCCC2)c1=O.Cl", "observed": "enzyme activity", "action": "inhibitor", "concentration": "1 µM", "measurement": "activity vs control", "result": "96%"}
{"Compound": "Cc1c(NC(=O)c2cc(C(N)=O)nc3cc(F)ccc23)c(C(F)(F)F)nn1Cc1ccc(C(C)(C)C)cc1", "observed": "cell-free assay", "technique": "competition with immobilised ligand", "concentration": "1 µM", "measurement": "remaining binding", "result": "100%"}
{"Compound": "C[S+]([O-])c1ccc(-c2nc(-c3ccncc3)c(-c3ccc(F)cc3)[nH]2)cc1 (centres unmarked)", "observed": "cell-free assay", "concentration": "0.5 µM", "measurement": "remaining signal", "result": "96.5%"}
{"Compound": "CC(C)(C)c1nc(-c2cccc(NS(=O)(=O)c3c(F)cccc3F)c2F)c(-c2ccnc(N)n2)s1", "observed": "enzyme activity", "action": "inhibitor", "technique": "radiometric", "concentration": "1 µM", "measurement": "remaining activity", "result": "101%"}
{"Compound": "Cc1c(NC(=O)c2cc3c(s2)CCCC3)cccc1-c1cn(C)c(=O)c(Nc2ccc([C@@H]3C(=O)N(C)CCN3C)cc2)n1", "observed": "enzyme activity", "action": "inhibitor", "concentration": "1 µM", "measurement": "activity vs control", "result": "76%"}
{"Compound": "COc1cc(-c2cn(C3CCc4c(F)cccc4N(CC(F)(F)F)C3=O)nn2)ccc1-n1cnc(C)c1 (centres unmarked)", "observed": "cell-free assay", "technique": "competition with immobilised ligand", "concentration": "1 µM", "measurement": "remaining binding", "result": "96%"}
{"Compound": "Cc1ccc(C(=O)NCc2ccsc2)cc1C#Cc1cn(C(C)C)c2ncnc(N)c12", "observed": "enzyme activity", "action": "inhibitor", "concentration": "1 µM", "measurement": "activity vs control", "result": "93%"}
{"Compound": "CN1CCC2(CC1)NC(=O)c1c(c3ccc(Cl)c(Cl)c3n1C)C2C#N (racemic)", "observed": "thermal stability", "technique": "DSF", "concentration": "10 µM", "measurement": "ΔTm", "result": "1 °C"}
{"Compound": "COc1cc(-c2cc(-c3ccc(N4CCNCC4)cc3)cnc2C)cc(OC)c1OC", "observed": "enzyme activity", "action": "inhibitor", "concentration": "1 µM", "measurement": "inhibition", "result": "6%"}
{"Compound": "C[C@@]1(Cc2ccc(C#N)cc2)C(=O)N(c2cc(Cl)cc(Cl)c2)c2ncc(C(=O)NC3(c4nc(C5CCC5)no4)CC3)n21", "observed": "cell-free assay", "technique": "competition with immobilised ligand", "concentration": "1 µM", "measurement": "remaining binding", "result": "100%"}
{"Compound": "CN(C)C1CCN(CC#Cc2nn(C3CCCC3)c3nc(NCc4ccccc4)ncc23)C1 (centres unmarked)", "observed": "enzyme activity", "action": "inhibitor", "technique": "FRET", "concentration": "1 µM", "measurement": "inhibition", "result": "1%"}
{"Compound": "CCCOc1ccc([C@H]2[C@H](C(=O)O)[C@@H](c3ccc4c(c3)OCO4)CN2CC(=O)Nc2c(CC)cccc2CC)cc1", "observed": "cell-free assay", "technique": "competition with immobilised ligand", "concentration": "1 µM", "measurement": "remaining binding", "result": "87%"}
{"Compound": "CC(C)(O)[C@H]1CC[C@H](Nc2ccc3ncc(-c4cccc(C(F)(F)F)c4)n3n2)CC1", "observed": "enzyme activity", "action": "inhibitor", "concentration": "1 µM", "measurement": "remaining activity", "result": "65.5%"}
{"Compound": "O=C(CSc1nc2nccnc2c(=O)n1CCc1ccccc1)Nc1nccs1", "observed": "enzyme activity", "action": "inhibitor", "concentration": "10 µM", "measurement": "inhibition", "result": "4%"}
{"Compound": "O=C(Nc1cnn2ccc(N3CCC[C@@H]3c3cc(F)ccc3F)nc12)N1CC[C@H](O)C1", "observed": "enzyme activity", "action": "inhibitor", "concentration": "1 µM", "measurement": "activity vs control", "result": "94%"}
{"Compound": "CC1(C)NC(=O)c2[nH]c3c(Cl)c(Cl)ccc3c2C1C#N (centres unmarked)", "observed": "thermal stability", "technique": "DSF", "concentration": "10 µM", "measurement": "ΔTm", "result": "0.4 °C"}
{"Compound": "Cc1c[nH]c2nc(Nc3ccc(N4CCN(C)CC4)c(F)c3)nc(-c3cccc(CC#N)c3)c12", "observed": "enzyme activity", "action": "inhibitor", "concentration": "1 µM", "measurement": "activity vs control", "result": "19%"}
{"Compound": "C[C@H](NC(=O)c1cnc2n1[C@](C)(Cc1ccc(C#N)cc1)C(=O)N2c1cc(Cl)c(F)c(Cl)c1)C(=O)NC1(c2ccccn2)CC1", "observed": "cell-free assay", "technique": "competition with immobilised ligand", "concentration": "1 µM", "measurement": "remaining binding", "result": "100%"}
{"Compound": "COc1cc2c(Nc3ccc(Br)cc3F)ncnc2cc1OCC1CCN(C)CC1", "observed": "cell-free assay", "concentration": "0.5 µM", "measurement": "remaining signal", "result": "103%"}
{"Compound": "O=C(NC[C@@H]1[C@H]2CN(C(=O)OCc3cc(C(F)(F)F)cc(C(F)(F)F)c3)C[C@@H]12)c1ccc2[nH]nnc2c1", "observed": "cell-free assay", "technique": "competition with immobilised ligand", "concentration": "1 µM", "measurement": "remaining binding", "result": "100%"}
{"Compound": "N#CCCc1ccc2c(c1)-c1[nH]c3ccc([N+](=O)[O-])cc3c1CC(=O)N2", "observed": "cell-free assay", "concentration": "0.5 µM", "measurement": "remaining signal", "result": "78%"}
